Laboratory results published in paper PMC5677568 (Structure (London, England : 1993), 2017).

Tests used:
Experiment in all cases: Isothermal titration calorimetry
Assay type in all cases: binding
Conditions in all cases: read-out: Values shown are Kd
[1] = biological target: RBC36
Procedure, shortened: (§1)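 N-terminally His6-tagged VLR ectodomains were expressed in Hi5 insect cells or by transient transfection of 293S cells, then purified by Ni-NTA and Superdex75 size exclusion. Protein was dialysed overnight into the ITC buffer, and lyophilised glycans were dissolved in the dialysate. Cell concentration was set by A280 with calculated extinction coefficients. Titration used 16 injections of 2.45 μL (1 s each, 180 s apart) at 5 μCal reference power. The single-site fit gave Kd and ΔH.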

[2] = biological target: UEA-1
Procedure, shortened: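 Commercial UEA-1 lectin was dialysed overnight into the ITC buffer, and lyophilised glycans were dissolved in the dialysate. Cell concentration was set by A280 with a calculated extinction coefficient. Titration used 16 injections of 2.45 μL (1 s duration, 180 s spacing) at 5 μCal reference power. Integrated peaks were fitted to a single-site model to give Kd and ΔH.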

[3] = biological target: O13
Procedure, shortened: as §1

[4] = biological target: Tn4-22
Procedure, shortened: as §1

| SMILES | Kd [1] | Kd [2] | Kd [3] | Kd [4] |
| --- | --- | --- | --- | --- |
| C[C@@H]1O[C@@H](O[C@H]2[C@H](O[C@H]3[C@H](O)[C@@H](O)C(O)O[C@@H]3CO)O[C@H](CO)[C@H](O)[C@@H]2O)[C@@H](O)[C@H](O)[C@@H]1O (stereo partly drawn) [2′-fucosyllactose, 2′-fucosyllactose, Fucα1-2Galβ1-4Glc] | 57.1 µM | 12.5 µM | – | – |
| CC(=O)N[C@H]1C(O)O[C@H](CO)[C@@H](O[C@@H]2O[C@H](CO)[C@H](O)[C@H](O)[C@H]2O[C@@H]2O[C@@H](C)[C@@H](O)[C@@H](O)[C@@H]2O)[C@@H]1O (stereo partly drawn) [H-trisaccharide, blood group H-trisaccharide type II, Fucα1-2Galβ1-4GlcNAc] | 8.3 µM | 8.1 µM | 2.6 µM | 6.9 µM |
| CC(=O)N[C@H]1[C@H](O[C@H]2[C@@H](O)[C@@H](CO)O[C@@H](O[C@H]3[C@H](O)[C@@H](O)C(O)O[C@@H]3CO)[C@@H]2O)O[C@H](CO)[C@@H](O[C@@H]2O[C@H](CO)[C@H](O)[C@H](O)[C@H]2O)[C@@H]1O (stereo partly drawn) [LNnT, lacto-N-neotetraose, Galβ1-4GlcNAcβ1-3Galβ1-4Glc] | – | – | 160 µM | 16.2 µM |
| CC(=O)N[C@H]1C(O)O[C@H](CO)[C@@H](O[C@@H]2O[C@H](CO)[C@H](O)[C@H](O)[C@H]2O[C@@H]2O[C@@H](C)[C@@H](O)[C@@H](O)[C@@H]2O)[C@@H]1O[C@@H]1O[C@@H](C)[C@@H](O)[C@@H](O)[C@@H]1O (stereo partly drawn) [Lewis-Y, Lewis-Y antigen tetrasaccharide, Fucα1-2Galβ1-4(Fucα1-3)GlcNAc] | – | 19.8 µM | – | – |
